Experimental data from ChEMBL document CHEMBL1221374, “Synthesis, proapoptotic screening, and structure-activity relationships of novel aza-lupane triterpenoids” (Bioorg Med Chem Lett, 2010).

Assays:
HT-29 = test: Cytotoxicity against human HT-29 cells after 72 hrs by MTS assay; assay type: functional, cell-based; details: HT-29, 72 h
Procedure, shortened: (§1)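 Cells (1 × 10^4/well) seeded the evening before. Compounds were taken from 10 mM DMSO stock into growth medium and tested at 2, 10, 25, 50 and 75 µM, four wells each, with DMSO-matched controls. Exposure was 72 h, then MTS reagent for 1.5-4 h at 37 °C, and formazan A490 was read against DMSO-treated cells. IC50 is the mean of four wells from one experiment, or of three experiments where stated.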

SK-MEL-2 (Homo sapiens) [1] = test: Induction of apoptosis in human SK-MEL-2 cells assessed as apoptotic cells at 7.5 uM after 16 hrs by annexin assay
A-375 = test: Cytotoxicity against human A375 cells after 72 hrs by MTS assay; assay type: functional, cell-based; details: A-375, 72 h; procedure, shortened: as §1
MCF7 = test: Cytotoxicity against human MCF7 cells after 72 hrs by MTS assay; assay type: functional, cell-based; details: MCF7, 72 h; procedure, shortened: as §1
SK-MEL-2 (Homo sapiens) [2] = test: Induction of apoptosis in human SK-MEL-2 cells assessed as necrotic cells at 7.5 uM after 16 hrs by annexin assay
[3] = Cytotoxicity against human LN229 cells after 72 hrs by MTS assay; assay type: functional, cell-based; details: LN-229, 72 h; procedure, shortened: as §1
Daoy = test: Cytotoxicity against human DaOY cells after 72 hrs by MTS assay; assay type: functional, cell-based; procedure, shortened: as §1
OVCAR-3 = test: Cytotoxicity against human OVCAR-3 cells after 120 hrs by MTS assay; details: OVCAR-3, 120 h
SK-MEL-2 = test: Cytotoxicity against human SK-MEL-2 cells after 72 hrs by MTS assay; assay type: functional, cell-based; details: SK-MEL-2, 72 h; procedure, shortened: as §1

Row | SMILES | IC50 (HT-29) | Activity (SK-MEL-2 (Homo sapiens) [1]) | IC50 (A-375) | IC50 (MCF7) | Activity (SK-MEL-2 (Homo sapiens) [2]) | IC50 [3] | IC50 (Daoy) | IC50 (OVCAR-3) | IC50 (SK-MEL-2)
1 | C=C(CNCCO)[C@@H]1CC[C@]2(CO)CC[C@]3(C)[C@H](CC[C@@H]4[C@@]5(C)CCC(NCCc6ccc(O)cc6)C(C)(C)[C@@H]5CC[C@]43C)[C@@H]12 (some centres not stated) | < 2 µM | > 60% | 2 µM | 4 µM | < 15% | 14 µM | < 2 µM | 40 µM | 5 µM
2 | C=C(CNCCO)[C@@H]1CC[C@]2(CO)CC[C@]3(C)[C@H](CC[C@@H]4[C@@]5(C)CCC(N)C(C)(C)[C@@H]5CC[C@]43C)[C@@H]12 (some centres not stated) | < 2 µM | > 60% | 5 µM | 2 µM | < 15% | 12 µM | 5 µM | – | 6 µM
